According to ChEMBL document CHEMBL4808162, “Constraining the Side Chain of C-Terminal Amino Acids in Apelin-13 Greatly Increases Affinity, Modulates Signaling, and Improves the Pharmacokinetic Profile” (J Med Chem, 2021):

How the values were obtained:
Apelin receptor [1] = target: T1, Apelin receptor (Homo sapiens, UniProt P35414); assay: Displacement of [125I] [NIe75,Tyr77]Pyr-apelin-13 from YFP-tagged human APJ receptor expressed in HEK293 cells incubated for 1 hr by gamma counting analysis; type: cell-based
T1 sequence (P35414 whole entry): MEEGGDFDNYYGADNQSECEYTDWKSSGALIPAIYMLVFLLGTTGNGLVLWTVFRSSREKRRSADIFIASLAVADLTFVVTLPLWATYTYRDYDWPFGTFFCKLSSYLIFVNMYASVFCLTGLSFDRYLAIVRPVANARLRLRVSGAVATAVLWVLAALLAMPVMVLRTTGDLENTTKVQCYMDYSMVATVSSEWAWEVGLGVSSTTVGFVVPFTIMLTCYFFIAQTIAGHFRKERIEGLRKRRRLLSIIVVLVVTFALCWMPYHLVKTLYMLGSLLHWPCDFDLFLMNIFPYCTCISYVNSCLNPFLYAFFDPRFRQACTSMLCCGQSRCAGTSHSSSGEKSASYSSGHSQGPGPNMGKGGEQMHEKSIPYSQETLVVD

[2] = Stability in Sprague-Dawley rat plasma assessed as half life measured up to 24 hrs by UPLC-MS analysis; type: ADME, cell-free
Procedure, shortened: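 Peptide (6 μL of 1 mM aqueous solution) incubated with 27 μL male Sprague-Dawley rat plasma at 37 °C. Time points 0, 1, 2, 4, 7, 24 h, or 0–120 min for labile peptides. Reaction quenched with acetonitrile-ethanol containing N,N-dimethylbenzamide internal standard, filtered, then UPLC-MS. t1/2 from one-phase exponential decay; at least three experiments.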

Apelin receptor [3] = target: T1, Apelin receptor; assay: Agonist activity at human APJ receptor expressed in HEK293 cells co-expressing Rlucll-beta-arrestin2 assessed as induction of beta-arrestin2 recruitment to receptor incubated for 30 mins by BRET assay; type: functional, cell-based
Apelin receptor [4] = target: T1, Apelin receptor; assay: Agonist activity at human APJ receptor expressed in HEK293T cells co-expressing PDZ-Rho-Gef-RLucll and rGFP-CAAX assessed as induction of recruitment of Galpha12 to cell membrane using coelenterazine luciferase substrate incubated for 5 mins by BRET assay; type: functional, cell-based, HEK293
Apelin receptor [5] = target: T1, Apelin receptor; assay: Agonist activity at human APJ receptor expressed in HEK293T cells co-expressing Galphai1 RlucII assessed as dissociation of Galphai1 from Gbetta/gamma subunit measured using coelenterazine luciferase substrate incubated for 5 mins by BRET assay; type: functional, cell-based, HEK293

Row | SMILES | Ki (Apelin receptor [1]) | half-life [2] | EC50 (Apelin receptor [3]) | EC50 (Apelin receptor [4]) | EC50 (Apelin receptor [5]) | Ki (Apelin receptor [1]; hek293) | EC50 (Apelin receptor [3]; hek293) | EC50 (Apelin receptor [4]; hek293) | EC50 (Apelin receptor [5]; hek293)
1 | CCCC[C@H](NC(=O)[C@@H]1CCCN1C(=O)CNC(=O)[C@H](CCCCN)NC(=O)[C@H](Cc1cnc[nH]1)NC(=O)[C@H](CO)NC(=O)[C@H](CC(C)C)NC(=O)[C@H](CCCNC(=N)N)NC(=O)[C@@H]1CCCN1C(=O)[C@H](CCCNC(=N)N)NC(=O)[C@@H]1CCC(=O)N1)C(=O)N[C@H](Cc1cccc2ccccc12)C(=O)N1Cc2ccccc2C[C@H]1C(=O)O | – | 6.1 h | – | – | – | 0.08 nM | 33 nM | 28 nM | 4.2 nM
2 | CCCC[C@H](NC(=O)[C@@H]1CCCN1C(=O)CNC(=O)[C@H](CCCCN)NC(=O)[C@H](Cc1cnc[nH]1)NC(=O)[C@H](CO)NC(=O)[C@H](CC(C)C)NC(=O)[C@H](CCCNC(=N)N)NC(=O)[C@@H]1CCCN1C(=O)[C@H](CCCNC(=N)N)NC(=O)[C@@H]1CCC(=O)N1)C(=O)N1CC[C@H](c2ccccc2)[C@@H]1C(=O)N[C@@H](Cc1ccccc1)C(=O)O | 4.2 nM | – | 454 nM | 48 nM | 17 nM | – | – | – | –
3 | CCCC[C@H](NC(=O)[C@@H]1CCCN1C(=O)CNC(=O)[C@H](CCCCN)NC(=O)[C@H](Cc1cnc[nH]1)NC(=O)[C@H](CO)NC(=O)[C@H](CC(C)C)NC(=O)[C@H](CCCNC(=N)N)NC(=O)[C@@H]1CCCN1C(=O)[C@H](CCCNC(=N)N)NC(=O)[C@@H]1CCC(=O)N1)C(=O)N1Cc2ccccc2C[C@@H]1C(=O)N[C@@H](Cc1ccccc1)C(=O)O | 9.7 nM | – | 142 nM | 67 nM | 9.6 nM | – | – | – | –
4 | CCCC[C@H](NC(=O)[C@@H]1CCCN1C(=O)CNC(=O)[C@H](CCCCN)NC(=O)[C@H](Cc1cnc[nH]1)NC(=O)[C@H](CO)NC(=O)[C@H](CC(C)C)NC(=O)[C@H](CCCNC(=N)N)NC(=O)[C@@H]1CCCN1C(=O)[C@H](CCCNC(=N)N)NC(=O)[C@@H]1CCC(=O)N1)C(=O)N1CCC[C@H]1C(=O)N[C@H]1Cc2c([nH]c3ccccc23)CN(CC(=O)O)C1=O | 4.3 nM | – | 311 nM | 481 nM | 6.8 nM | – | – | – | –
5 | CCCC[C@H](NC(=O)[C@@H]1CCCN1C(=O)CNC(=O)[C@H](CCCCN)NC(=O)[C@H](Cc1cnc[nH]1)NC(=O)[C@H](CO)NC(=O)[C@H](CC(C)C)NC(=O)[C@H](CCCNC(=N)N)NC(=O)[C@@H]1CCCN1C(=O)[C@H](CCCNC(=N)N)NC(=O)[C@@H]1CCC(=O)N1)C(=O)N1CCC[C@H]1C(=O)N[C@H](Cc1cc(C2CCCC2)c(O)c(C2CCCC2)c1)C(=O)O | 1.6 nM | – | 361 nM | 111 nM | 16 nM | – | – | – | –
6 | CCCC[C@H](NC(=O)[C@@H]1CCCN1C(=O)CNC(=O)[C@H](CCCCN)NC(=O)[C@H](Cc1cnc[nH]1)NC(=O)[C@H](CO)NC(=O)[C@H](CC(C)C)NC(=O)[C@H](CCCNC(=N)N)NC(=O)[C@@H]1CCCN1C(=O)[C@H](CCCNC(=N)N)NC(=O)[C@@H]1CCC(=O)N1)C(=O)N1CCC[C@H]1C(=O)N[C@H](C(=O)O)C(C)(C)c1ccccc1 | 0.36 nM | – | 69 nM | 67 nM | 2.4 nM | – | – | – | –
7 | CCCC[C@H](NC(=O)[C@@H]1CCCN1C(=O)CNC(=O)[C@H](CCCCN)NC(=O)[C@H](Cc1cnc[nH]1)NC(=O)[C@H](CO)NC(=O)[C@H](CC(C)C)NC(=O)[C@H](CCCNC(=N)N)NC(=O)[C@@H]1CCCN1C(=O)[C@H](CCCNC(=N)N)NC(=O)[C@@H]1CCC(=O)N1)C(=O)N1CCC[C@H]1C(=O)N[C@H](C(=O)O)C(C)c1ccccc1 (stereo partly drawn) | 0.37 nM | – | 40 nM | 108 nM | 1 nM | – | – | – | –
8 | CCCC[C@H](NC(=O)[C@@H]1CCCN1C(=O)CNC(=O)[C@H](CCCCN)NC(=O)[C@H](Cc1cnc[nH]1)NC(=O)[C@H](CO)NC(=O)[C@H](CC(C)C)NC(=O)[C@H](CCCNC(=N)N)NC(=O)[C@@H]1CCCN1C(=O)[C@H](CCCNC(=N)N)NC(=O)[C@@H]1CCC(=O)N1)C(=O)N1CCC[C@H]1C(=O)N1C[C@@H](OCc2ccccc2)C[C@@H]1C(=O)O | 6.1 nM | – | 192 nM | 63 nM | 6.4 nM | – | – | – | –
9 | CCCC[C@H](NC(=O)[C@@H]1CCCN1C(=O)CNC(=O)[C@H](CCCCN)NC(=O)[C@H](Cc1cnc[nH]1)NC(=O)[C@H](CO)NC(=O)[C@H](CC(C)C)NC(=O)[C@H](CCCNC(=N)N)NC(=O)[C@@H]1CCCN1C(=O)[C@H](CCCNC(=N)N)NC(=O)[C@@H]1CCC(=O)N1)C(=O)N1CCC[C@H]1C(=O)N[C@H](Cc1ccc(OCc2ccccc2)c(C2CCCC2)c1)C(=O)O | 0.41 nM | – | 69 nM | 53 nM | 5.7 nM | – | – | – | –
10 | CCCC[C@H](NC(=O)[C@@H]1CCCN1C(=O)CNC(=O)[C@H](CCCCN)NC(=O)[C@H](Cc1cnc[nH]1)NC(=O)[C@H](CO)NC(=O)[C@H](CC(C)C)NC(=O)[C@H](CCCNC(=N)N)NC(=O)[C@@H]1CCCN1C(=O)[C@H](CCCNC(=N)N)NC(=O)[C@@H]1CCC(=O)N1)C(=O)N1CCC[C@H]1C(=O)N[C@H]1Cc2c(ccc3ccccc23)CN(CC(=O)O)C1=O | 1.7 nM | – | 221 nM | 74 nM | 6.4 nM | – | – | – | –
11 | CCCC[C@H](NC(=O)[C@@H]1CCCN1C(=O)CNC(=O)[C@H](CCCCN)NC(=O)[C@H](Cc1cnc[nH]1)NC(=O)[C@H](CO)NC(=O)[C@H](CC(C)C)NC(=O)[C@H](CCCNC(=N)N)NC(=O)[C@@H]1CCCN1C(=O)[C@H](CCCNC(=N)N)NC(=O)[C@@H]1CCC(=O)N1)C(=O)N[C@H](Cc1ccc2ccccc2c1)C(=O)N1Cc2ccccc2C[C@@H]1C(=O)O | 0.37 nM | – | 94 nM | – | 4.3 nM | – | – | – | –

More lines, now with the values ahead:

Row | Ki (Apelin receptor [1]) | half-life [2] | EC50 (Apelin receptor [3]) | EC50 (Apelin receptor [4]) | EC50 (Apelin receptor [5]) | Ki (Apelin receptor [1]; hek293) | EC50 (Apelin receptor [3]; hek293) | EC50 (Apelin receptor [4]; hek293) | EC50 (Apelin receptor [5]; hek293) | SMILES
12 | 0.04 nM | 0.5 h | 19 nM | 10 nM | 1.5 nM | – | – | – | – | CCCC[C@H](NC(=O)[C@@H]1CCCN1C(=O)CNC(=O)[C@H](CCCCN)NC(=O)[C@H](Cc1cnc[nH]1)NC(=O)[C@H](CO)NC(=O)[C@H](CC(C)C)NC(=O)[C@H](CCCNC(=N)N)NC(=O)[C@@H]1CCCN1C(=O)[C@H](CCCNC(=N)N)NC(=O)[C@@H]1CCC(=O)N1)C(=O)N1CCC[C@H]1C(=O)NC(Cc1ccccc1)(Cc1ccccc1)C(=O)O
13 | 0.19 nM | – | 45 nM | 22 nM | 3.4 nM | – | – | – | – | CCCC[C@H](NC(=O)[C@@H]1CCCN1C(=O)CNC(=O)[C@H](CCCCN)NC(=O)[C@H](Cc1cnc[nH]1)NC(=O)[C@H](CO)NC(=O)[C@H](CC(C)C)NC(=O)[C@H](CCCNC(=N)N)NC(=O)[C@@H]1CCCN1C(=O)[C@H](CCCNC(=N)N)NC(=O)[C@@H]1CCC(=O)N1)C(=O)N1CCC[C@H]1C(=O)N1Cc2cc(OCc3ccccc3)ccc2C[C@@H]1C(=O)O
14 | – | – | – | – | – | 0.02 nM | 14 nM | 11 nM | 0.5 nM | CCCC[C@H](NC(=O)[C@@H]1CCCN1C(=O)CNC(=O)[C@H](CCCCN)NC(=O)[C@H](Cc1cnc[nH]1)NC(=O)[C@H](CO)NC(=O)[C@H](CC(C)C)NC(=O)[C@H](CCCNC(=N)N)NC(=O)[C@@H]1CCCN1C(=O)[C@H](CCCNC(=N)N)NC(=O)[C@@H]1CCC(=O)N1)C(=O)N1CCC[C@H]1C(=O)N[C@H](Cc1ccc(OCc2ccccc2)cc1)C(=O)O
15 | – | – | – | – | – | 0.31 nM | 47 nM | 24 nM | 1.4 nM | CCCC[C@H](NC(=O)[C@@H]1CCCN1C(=O)CNC(=O)[C@H](CCCCN)NC(=O)[C@H](Cc1cnc[nH]1)NC(=O)[C@H](CO)NC(=O)[C@H](CC(C)C)NC(=O)[C@H](CCCNC(=N)N)NC(=O)[C@@H]1CCCN1C(=O)[C@H](CCCNC(=N)N)NC(=O)[C@@H]1CCC(=O)N1)C(=O)N1CCC[C@H]1C(=O)N[C@H](Cc1cccc(-c2ccccc2)c1)C(=O)O
16 | 1 nM | – | 571 nM | 11 nM | 19 nM | – | – | – | – | CCCC[C@H](NC(=O)[C@@H]1CCCN1C(=O)CNC(=O)[C@H](CCCCN)NC(=O)[C@H](Cc1cnc[nH]1)NC(=O)[C@H](CO)NC(=O)[C@H](CC(C)C)NC(=O)[C@H](CCCNC(=N)N)NC(=O)[C@@H]1CCCN1C(=O)[C@H](CCCNC(=N)N)NC(=O)[C@@H]1CCC(=O)N1)C(=O)N1CCC[C@H]1C(=O)N[C@@](C)(Cc1ccc(OCc2ccccc2)cc1)C(=O)O
17 | – | – | – | – | – | 0.46 nM | 106 nM | 45 nM | 3.8 nM | CCCC[C@H](NC(=O)[C@@H]1CCCN1C(=O)CNC(=O)[C@H](CCCCN)NC(=O)[C@H](Cc1cnc[nH]1)NC(=O)[C@H](CO)NC(=O)[C@H](CC(C)C)NC(=O)[C@H](CCCNC(=N)N)NC(=O)[C@@H]1CCCN1C(=O)[C@H](CCCNC(=N)N)NC(=O)[C@@H]1CCC(=O)N1)C(=O)N1CCC[C@H]1C(=O)N[C@H](Cc1cccc(OCc2ccccc2)c1)C(=O)O
18 | – | – | – | – | – | 0.35 nM | 64 nM | 21 nM | 2.1 nM | CCCC[C@H](NC(=O)[C@@H]1CCCN1C(=O)CNC(=O)[C@H](CCCCN)NC(=O)[C@H](Cc1cnc[nH]1)NC(=O)[C@H](CO)NC(=O)[C@H](CC(C)C)NC(=O)[C@H](CCCNC(=N)N)NC(=O)[C@@H]1CCCN1C(=O)[C@H](CCCNC(=N)N)NC(=O)[C@@H]1CCC(=O)N1)C(=O)N1CCC[C@H]1C(=O)N[C@H](Cc1ccc(-c2ccccc2)cc1)C(=O)O
